# Assay results: ChEMBL document CHEMBL4371014, “Novel Allosteric Ligands of γ-Aminobutyric Acid Transporter 1 (GAT1) by MS Based Screening of Pseudostatic Hydrazone Libraries” (J Med Chem, 2018)
# Calls of active or inactive are those of the source. The calls are words filed in the database; no cut-off is given here.
# How the values were obtained:
# [1] = molecular target: Sodium- and chloride-dependent GABA transporter 1 (Homo sapiens) (UniProt P30531); assay: Inhibition of human GAT1 expressed in HEK293 cells assessed as reduction in [3H]GABA uptake preincubated for 25 mins followed by [3H]GABA addition and measured after 4 mins by liquid scintillation counting method; type: cell-based
# Sodium- and chloride-dependent GABA transporter 1 (Homo sapiens), sequence (P30531 whole entry, looked up): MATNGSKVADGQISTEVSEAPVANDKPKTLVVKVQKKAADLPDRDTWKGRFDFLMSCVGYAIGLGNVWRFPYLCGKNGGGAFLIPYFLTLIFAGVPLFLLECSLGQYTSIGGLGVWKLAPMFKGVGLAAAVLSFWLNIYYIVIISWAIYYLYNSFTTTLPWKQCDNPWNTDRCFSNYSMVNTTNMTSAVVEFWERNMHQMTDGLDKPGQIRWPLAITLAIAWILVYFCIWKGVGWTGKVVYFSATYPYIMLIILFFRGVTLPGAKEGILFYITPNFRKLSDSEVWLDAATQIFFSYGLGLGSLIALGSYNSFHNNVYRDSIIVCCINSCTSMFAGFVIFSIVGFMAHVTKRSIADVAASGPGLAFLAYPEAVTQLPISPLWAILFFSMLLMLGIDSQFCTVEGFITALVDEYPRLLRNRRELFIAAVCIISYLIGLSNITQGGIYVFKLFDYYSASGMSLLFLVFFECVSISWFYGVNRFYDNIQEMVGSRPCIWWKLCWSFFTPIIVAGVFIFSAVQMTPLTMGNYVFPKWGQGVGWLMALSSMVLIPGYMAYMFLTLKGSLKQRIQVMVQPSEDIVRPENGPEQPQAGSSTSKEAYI
# [2] = molecular target: Sodium- and chloride-dependent GABA transporter 1 (Homo sapiens) (UniProt P30531); conditions: 1 uM
# [3] = molecular target: Sodium- and chloride-dependent GABA transporter 1 (Homo sapiens) (UniProt P30531); conditions: 100 nM
# [4] = system: Slc6a13 GABA transporter mGAT3 (Mus musculus); assay: Inhibition of mouse GAT3 expressed in HEK293 cells assessed as reduction in [3H]GABA uptake at 100 uM preincubated for 25 mins followed by [3H]GABA addition and measured after 4 mins by liquid scintillation counting method relative to control
# [5] = system: Betaine/GABA transporter BGT1 (Mus musculus); assay: Inhibition of mouse GAT2 expressed in HEK293 cells assessed as reduction in [3H]GABA uptake at 100 uM preincubated for 25 mins followed by [3H]GABA addition and measured after 10 mins by liquid scintillation counting method relative to control
# [6] = molecular target: Sodium- and chloride-dependent GABA transporter 1 (Mus musculus) (UniProt P31648); assay: Inhibition of NO711 binding to mouse GAT1 expressed in HEK293 cell membranes assessed as residual binding at 1 uM preincubated for 4 hrs followed by NO711 addition and measured after 40 mins by LC-ESI-MS/MS analysis relative to control
# Outline: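 Single hydrazones formed in situ in the presence of mouse GAT1 from one aldehyde (1.0 µM) and hydrazine (200 µM). Formation ran 4 h, then NO711 MS marker was added for 40 min. Specifically bound NO711 was freed from the target and quantified by LC-ESI-MS/MS. Results are % remaining specific binding, means±SD of four replicates.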
# [7] = molecular target: Sodium- and chloride-dependent GABA transporter 1 (Mus musculus) (UniProt P31648); assay: Inhibition of mouse GAT1 expressed in HEK293 cells assessed as reduction in [3H]GABA uptake at 100 uM preincubated for 25 mins followed by [3H]GABA addition and measured after 4 mins by liquid scintillation counting method relative to control; type: cell-based
# [8] = molecular target: T1, GABA transporter 4 (Mus musculus) (UniProt P31650); assay: Inhibition of mouse GAT4 expressed in HEK293 cells assessed as reduction in [3H]GABA uptake at 100 uM preincubated for 25 mins followed by [3H]GABA addition and measured after 4 mins by liquid scintillation counting method relative to control; type: cell-based
# T1 sequence (whole entry): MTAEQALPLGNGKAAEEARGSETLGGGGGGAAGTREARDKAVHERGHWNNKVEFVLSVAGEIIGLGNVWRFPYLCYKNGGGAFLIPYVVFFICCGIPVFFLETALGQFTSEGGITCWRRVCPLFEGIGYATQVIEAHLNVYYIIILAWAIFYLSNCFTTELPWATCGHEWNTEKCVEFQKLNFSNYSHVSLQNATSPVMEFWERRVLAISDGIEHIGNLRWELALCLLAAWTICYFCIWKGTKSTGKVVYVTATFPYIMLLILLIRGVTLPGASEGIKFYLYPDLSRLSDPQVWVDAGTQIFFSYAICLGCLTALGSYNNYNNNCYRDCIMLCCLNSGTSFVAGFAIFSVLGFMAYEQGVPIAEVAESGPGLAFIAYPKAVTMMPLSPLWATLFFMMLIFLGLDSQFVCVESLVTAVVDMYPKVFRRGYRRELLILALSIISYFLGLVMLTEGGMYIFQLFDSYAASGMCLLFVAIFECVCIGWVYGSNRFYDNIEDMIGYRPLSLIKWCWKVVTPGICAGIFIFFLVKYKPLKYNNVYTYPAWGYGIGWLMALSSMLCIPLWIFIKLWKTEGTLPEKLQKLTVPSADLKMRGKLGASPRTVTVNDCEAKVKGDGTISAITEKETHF
# [9] = molecular target: Sodium- and chloride-dependent GABA transporter 1 (Homo sapiens) (UniProt P30531); assay: (§1) Non-competitive inhibition of human GAT1 expressed in COS cells assessed as reduction in [2H6]GABA uptake by measuring [2H6]GABA Bmax at 10 uM preincubated for 25 mins followed by [2H6]GABA addition and measured after 4 mins […] (reference value: 79.5 +/- 5 pmol/mg); type: cell-based
# [10] = molecular target: Sodium- and chloride-dependent GABA transporter 1 (Homo sapiens) (UniProt P30531); assay: as §1, with “1” for “10”; type: cell-based
SMILES,inhibition [1],Bmax [2] [pmol/mg],Bmax [3] [pmol/mg],inhibition [4] [%],inhibition [5] [%],Activity [6] [%],inhibition [7] [%],inhibition [8] [%],Bmax [9] [pmol/mg],Bmax [10] [pmol/mg]
O=C(O)[C@H]1CNC[C@@H](CN/N=C/c2ccc(-c3cc(C(F)(F)F)cc(C(F)(F)F)c3)o2)C1 (racemic),Active,–,–,65,84,32,50,79,38.9,57.1
O=C(O)[C@H]1CNC[C@@H](CN/N=C/c2ccc(-c3ccc(C(F)(F)F)cc3Cl)o2)C1 (racemic),Active,–,–,59,65,40,–,53,–,–

# Now from value to molecule:
inhibition [1],Bmax [2] [pmol/mg],Bmax [3] [pmol/mg],inhibition [4] [%],inhibition [5] [%],Activity [6] [%],inhibition [7] [%],inhibition [8] [%],Bmax [9] [pmol/mg],Bmax [10] [pmol/mg],SMILES
Active,81,79.9,–,–,–,–,–,–,–,Cc1ccsc1C(=CCCN1CCC[C@@H](C(=O)O)C1)c1sccc1C
Active,–,–,57,91,38,–,57,–,–,O=C(O)[C@H]1CNC[C@@H](CN/N=C/c2ccc(-c3cc(C(F)(F)F)ccc3Cl)o2)C1 (racemic)
Active,–,–,–,64,16,–,–,28.3,48.4,O=C(O)[C@H]1CNC[C@@H](CN/N=C/c2ccc(-c3cccc4ccccc34)o2)C1 (racemic)
